According to ChEMBL document CHEMBL2057105, “Effect of substitution at N″-position of N'-hydroxy-N-amino guanidines on tumor cell growth” (Bioorg Med Chem Lett, 2012):

Test system: HL-60
Experiment: Cytotoxicity against human HL60 cells after 72 hrs by trypan blue assay
Format: functional, cell-based
Settings: HL-60, 72 h
In short: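 HL-60 cells in log phase, grown in RPMI 1640 with 10% heat-inactivated FCS, 1% L-glutamine and 1% penicillin–streptomycin (37 °C, 5% CO₂), seeded at 0.1 × 10^6/mL in flasks and exposed to increasing compound concentrations for 72 h at 37 °C. Viable cells counted electronically after trypan blue staining; IC50 as 50% growth inhibition; means SD of at least three experiments.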

| Structure (SMILES) | IC50 [µM] |
| --- | --- |
| C/N=C(/NO)N/N=C/c1c2ccccc2cc2ccccc12 | 32.9 |
| CC/N=C(/NO)N/N=C/c1c2ccccc2cc2ccccc12 | 22.6 |
| CCC/N=C(/NO)N/N=C/c1c2ccccc2cc2ccccc12 | 24.9 |
| CC(C)/N=C(/NO)N/N=C/c1c2ccccc2cc2ccccc12 | 29.8 |
| ON/C(=N\C1CCCCC1)N/N=C/c1c2ccccc2cc2ccccc12 | 21.1 |
| ON/C(=N\Cc1ccccc1)N/N=C/c1c2ccccc2cc2ccccc12 | 19.3 |
| ON/C(=N\CCc1ccccc1)N/N=C/c1c2ccccc2cc2ccccc12 | 19.6 |
| CCCC/N=C(\NO)N/N=C/c1c2ccccc2cc2ccccc12 | 21.1 |
| CC(=O)N/C(=N/O)N/N=C/c1c2ccccc2cc2ccccc12 | 20 |
| O=C(N/C(=N/O)N/N=C/c1c2ccccc2cc2ccccc12)c1ccc([N+](=O)[O-])cc1 | 10 |
| O=C(N/C(=N/O)N/N=C/c1c2ccccc2cc2ccccc12)c1cc([N+](=O)[O-])cc([N+](=O)[O-])c1 | 8 |
